The subject of series [1] is Cortex. The experiment in a line: Drug uptake in APP/PS1 Alzheimer's disease mouse brain cortex at 4 MBq at 45 mins postinjection by dual label autoradiography relative to control. The following applies: in vivo, 0.75 h. The class given is ADME, organism-based. An outline of the steps:
(§1)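 Multimodal study of one 25-month-old APP/PS1 Tg mouse, with a 28-month-old control. Tail-vein coinjection of 18F tracer plus [3H]-reference: 13.5 + 4.0 MBq (Tg) or 10.0 + 3.7 MBq (control). Mice underwent µPET/CT for 45 min in list mode and were killed at 45 min. Ex vivo work included regional brain biodistribution and dual-label (3H/18F) digital autoradiography on 12 µm axial sections.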

Series [2] has as its system Cortex. Nature of the series: Drug uptake in APP/PS1 Alzheimer's disease mouse brain cortex at 4 MBq at 45 mins postinjection by uPET/CT analysis relative to control. The class given is ADME, organism-based. The following applies: in vivo, 0.75 h. An outline of the steps: as §1
The target of series [3] is T1, Amyloid-beta precursor protein (Homo sapiens, UniProt P05067). The experiment in a line: Displacement of [3H]Pittsburgh compound B from human Abeta1-40 after 3 hrs by liquid scintillation counting. In general terms: Loss of bound radioactivity is the signal in a displacement assay; it reports binding, not function.
For series [4], the target named is T1, Amyloid-beta precursor protein. The experiment in a line: Displacement of [3H]Pittsburgh compound B from human Abeta1-42 after 3 hrs by liquid scintillation counting.
Series [5] relates to Brain. Nature of the series: Drug uptake in Balb-C mouse brain at 4 to 6 MBq, iv after 5 mins by gamma counting relative to [11C]Pittsburgh compound B. The following applies: in vivo. Type of series: ADME, organism-based. The method, boiled down: (§2)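 Male Balb-C mice received tracer or [11C] reference. Brain uptake was measured at 5 and 30 min pi and reported as mean ± SD, n ≥ 4.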

The subject of series [6] is Brain. Nature of the series: Drug uptake in Balb-C mouse brain at 4 to 6 MBq, iv after 30 mins by gamma counting relative to [11C]Pittsburgh compound B. Type of series: ADME, organism-based. As to conditions: in vivo, 0.5 h. An outline of the steps:
as §2

A short description of series [7]: Metabolic stability in Balb-C mouse blood at 21 to 32 MBq, iv after 10 mins by gamma counting. Type of series: ADME, organism-based. The following applies: read-out: Stability. An outline of the steps:
(§3)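 Balb-C mice were sampled for blood and brain tissue at 10 and 30 min pi. Radioactivity speciation is given as % intact tracer.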

A short description of series [8]: Metabolic stability in Balb-C mouse blood at 21 to 32 MBq, iv after 30 mins by gamma counting. The class given is ADME, organism-based. The following applies: read-out: Stability. The method, boiled down:
as §3

The nature of series [9]: Metabolic stability in Balb-C mouse brain at 21 to 32 MBq, iv after 10 mins by gamma counting. Type of series: ADME, organism-based. As to conditions: read-out: Stability. An outline of the steps:
as §3

A short description of series [10]: Metabolic stability in Balb-C mouse brain at 21 to 32 MBq, iv after 30 mins by gamma counting. As to conditions: read-out: Stability. Type of series: ADME, organism-based. The method, boiled down:
as §3

Series [11] has as its system Brain. The experiment in a line: Drug uptake in APP/PS1 Alzheimer's disease mouse brain cortex at 11.7 +/- 4.1 MBq at 36 to 45 mins postinjection by uPET analysis relative to control. Type of series: ADME, organism-based. As to conditions: in vivo. An outline of the steps:
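APP/PS1 (homozygous) Tg mice, 24.0 ± 0.4 months old (n = 7), and age-matched C57B6/J controls, 25 ± 2 months old (n = 3). Each mouse got a single bolus of 18F tracer: 11.7 ± 4.1 MBq for Tg, 11.5 ± 3.4 MBq for controls. Images are µPET frames summed over 36–45 min pi, with CT overlaid on an MRI template. Cortical and cerebellar VOI TACs and cortex/cerebellum ratios were derived.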

In series [12] the test system is Cortex. The experiment in a line: Drug uptake in APP/PS1 Alzheimer's disease mouse brain cortex at 13.5 MBq at 45 mins postinjection by dual label autoradiography relative to control. Type of series: ADME, organism-based. As to conditions: in vivo, 0.75 h. The method, boiled down:
as §1

For series [13], the system named is Cortex. The experiment in a line: Drug uptake in APP/PS1 Alzheimer's disease mouse brain cortex at 13.5 MBq at 45 mins postinjection by uPET/CT analysis relative to control. Type of series: ADME, organism-based. The following applies: in vivo, 0.75 h. An outline of the steps: as §1
Series [14] has as its system Cortex. The experiment in a line: Binding affinity to amyloid beta plaque in APP/PS1 Alzheimer's disease mouse brain cortex at 13.5 MBq after 45 mins postinjection by immunohistochemistry analysis relative to control. Type of series: functional, organism-based. Also noted: dose or concentration left out as unconfirmed. The following applies: tested as the 18F-labelled form.

For series [15], the system named is Cortex. The experiment in a line: Binding affinity to amyloid beta plaque in APP/PS1 Alzheimer's disease mouse brain cortex at 4 MBq after 45 mins postinjection by immunohistochemistry analysis relative to control. Type of series: functional, organism-based. The arrangement: dose or concentration left out as unconfirmed. The following applies: tested as the 3H-labelled form.

For series [16], the system named is Brain. Nature of the series: Ratio of drug uptake in Alzheimer's disease patient brain to healthy human brain. The class given is ADME, tissue-based. The following applies: in vivo.

Activity calls are given as the source filed them. The calls are words filed in the database; no cut-off is given here.

T1 sequence (P05067 whole entry): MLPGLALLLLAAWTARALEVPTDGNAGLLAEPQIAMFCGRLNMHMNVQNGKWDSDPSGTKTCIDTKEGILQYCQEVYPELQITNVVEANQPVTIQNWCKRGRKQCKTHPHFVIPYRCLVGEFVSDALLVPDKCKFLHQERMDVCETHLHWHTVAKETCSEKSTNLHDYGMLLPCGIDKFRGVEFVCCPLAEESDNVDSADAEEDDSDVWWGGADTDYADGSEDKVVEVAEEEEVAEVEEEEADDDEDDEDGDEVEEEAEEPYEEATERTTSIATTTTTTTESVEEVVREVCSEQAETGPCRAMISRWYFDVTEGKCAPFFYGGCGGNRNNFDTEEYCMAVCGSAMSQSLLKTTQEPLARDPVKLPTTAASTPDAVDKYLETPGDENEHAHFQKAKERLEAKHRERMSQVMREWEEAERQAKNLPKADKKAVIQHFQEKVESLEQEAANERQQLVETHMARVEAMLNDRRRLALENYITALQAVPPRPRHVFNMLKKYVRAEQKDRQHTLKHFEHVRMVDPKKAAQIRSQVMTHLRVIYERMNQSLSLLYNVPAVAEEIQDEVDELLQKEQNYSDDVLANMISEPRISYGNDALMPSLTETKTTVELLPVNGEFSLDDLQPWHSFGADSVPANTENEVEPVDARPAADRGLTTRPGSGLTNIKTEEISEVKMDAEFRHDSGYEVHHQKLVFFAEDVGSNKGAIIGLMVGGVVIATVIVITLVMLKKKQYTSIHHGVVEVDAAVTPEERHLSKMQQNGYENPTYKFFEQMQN

On to `[3H]Oc1ccc2nc(-c3ccc(NC)cc3)sc2c1`, for which the Drug uptake result in series [1] and in [2] was “Active” throughout.

Broadly, the Ki is the equilibrium dissociation constant of an inhibitor or competing ligand from its target. With `CNc1ccc(-c2cn3c(n2)sc2cc(OCC[18F])ccc23)cc1`, the Ki was 2.1 nM in series [3] and 3.2 nM in series [4]. The Drug uptake result in [5], in series [6], in [11], in series [12] and in series [13] was “Active” in each case. For the same compound, the remaining at 10 min in series [7] is 12%; in [9], 92%. Also, the figures for the remaining at 0.5 h in series [8] and in series [10] were 5% and 88%, respectively.

For `CNc1ccc(-c2cn3c(n2)sc2cc(OCCF)ccc23)cc1`, the result in [14] was Active.

Regarding `[11CH3]Nc1ccc(-c2nc3ccc(O)cc3s2)cc1` [PITTSBURGH COMPOUND B], the Drug uptake entry in series [5] and in [6] was “Active” throughout.

For the compound `CNc1ccc(-c2nc3ccc(O)cc3s2)cc1`, the result in series [15] was Active.

In the case of `CNc1ccc(/C=C/c2ccc(OCCOCCOCC[18F])cc2)cc1` [FLORBETABEN F18], in [16], the Ratio is listed as 1.5.

For the compound `CC(=C(C#N)C#N)c1ccc2cc(N(C)CC[18F])ccc2c1`, the Ratio in series [16] is recorded as 1.3.
